Experimental data: ChEMBL document CHEMBL4052759, “Discovery of DS79182026: A potent orally active hepcidin production inhibitor” (Bioorg Med Chem Lett, 2017)
Values belong to the molecule of their own block, whether it stands above or below them. Active and inactive are the calls of the source. No cut-off for these calls is given here.

Columns and labels:
HepG2 = assay: Inhibition of human recombinant BMP6-stimulated hepcidin mRNA expression in human HepG2 cells after 6 hrs by qRT-PCR analysis; type: functional, cell-based; details: HepG2, 6 h
[1] = molecular target: Tyrosine-protein kinase BTK (Homo sapiens) (UniProt Q06187); assay: Inhibition of BTK (unknown origin) at 0.078 uM relative to control
[2] = Tmax in C57BL/6J mouse at 30 mg/kg, po by LC-MS/MS analysis; type: ADME, organism-based; details: in vivo
[3] = Metabolic stability in mouse liver microsomes assessed as parent compound remaining at 1 uM after 0.5 hrs by LC-MS/MS analysis; type: ADME, microsome; details: read-out: Stability
[4] = AUC in C57BL/6J mouse at 30 mg/kg, po by LC-MS/MS analysis; type: ADME, organism-based; details: in vivo
Mus musculus = assay: Antiinflammatory activity in C57BL/6J mouse assessed as reduction in recombinant mouse IL-6 induced serum hepcidin level at 30 mg/kg, po pretreated for 30 mins followed by IL-6 challenge measured after 4 hrs by LC-MS/MS analysis; type: functional, organism-based
In short: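 9-week-old male C57BL/6J mice were dosed orally at 30 mg/kg (0.5% methylcellulose suspension, n = 4) 30 min before intravenous mouse IL-6. Blood was taken 4 h after IL-6 and serum hepcidin was measured. Groups were compared by t-test against saline-treated and 0.5% MC vehicle-treated groups.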

[5] = Cmax in C57BL/6J mouse at 30 mg/kg, po by LC-MS/MS analysis; type: ADME, organism-based; set-up: dose 30 mg/kg, route oral; details: in vivo
[6] = molecular target: T1, Serine/threonine-protein kinase D2 (Homo sapiens) (UniProt Q9BZL6); assay: Inhibition of PKD2 (unknown origin) at 0.078 uM relative to control
T1 sequence (whole entry): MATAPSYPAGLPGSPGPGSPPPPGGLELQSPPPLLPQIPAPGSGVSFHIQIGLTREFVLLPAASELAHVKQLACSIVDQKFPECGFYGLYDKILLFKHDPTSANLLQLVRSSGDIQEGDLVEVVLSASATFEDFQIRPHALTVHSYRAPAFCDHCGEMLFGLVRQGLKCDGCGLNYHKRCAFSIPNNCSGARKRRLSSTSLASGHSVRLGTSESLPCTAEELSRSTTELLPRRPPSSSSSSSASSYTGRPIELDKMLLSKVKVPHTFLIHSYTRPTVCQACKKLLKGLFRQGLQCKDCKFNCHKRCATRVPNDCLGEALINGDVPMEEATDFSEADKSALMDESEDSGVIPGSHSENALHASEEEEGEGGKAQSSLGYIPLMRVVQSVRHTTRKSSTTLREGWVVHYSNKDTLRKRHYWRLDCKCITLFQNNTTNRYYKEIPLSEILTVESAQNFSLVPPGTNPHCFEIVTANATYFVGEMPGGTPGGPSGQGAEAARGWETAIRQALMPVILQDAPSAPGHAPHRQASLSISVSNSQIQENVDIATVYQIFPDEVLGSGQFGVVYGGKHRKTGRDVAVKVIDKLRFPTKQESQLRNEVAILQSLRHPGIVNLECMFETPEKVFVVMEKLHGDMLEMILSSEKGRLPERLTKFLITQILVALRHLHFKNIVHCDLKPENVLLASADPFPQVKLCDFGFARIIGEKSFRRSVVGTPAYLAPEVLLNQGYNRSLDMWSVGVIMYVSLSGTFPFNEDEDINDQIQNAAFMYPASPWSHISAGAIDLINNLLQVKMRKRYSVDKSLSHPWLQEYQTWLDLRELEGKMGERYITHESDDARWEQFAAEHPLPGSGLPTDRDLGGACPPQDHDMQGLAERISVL

[7] = Lipophilicity, log D of the compound; type: physicochemical; details: octanol/water
[8] = molecular target: RAC-beta serine/threonine-protein kinase (Homo sapiens) (UniProt P31751); assay: Inhibition of AKT2 (unknown origin) at 0.078 uM relative to control
[9] = molecular target: Serine/threonine-protein kinase Chk2 (Homo sapiens) (UniProt O96017); assay: Inhibition of CHK2 (unknown origin) at 0.49 uM relative to control
[10] = molecular target: Receptor tyrosine-protein kinase erbB-4 (Homo sapiens) (UniProt Q15303); assay: Inhibition of HER4 (unknown origin) at 0.49 uM relative to control
[11] = molecular target: Glycogen synthase kinase-3 beta (Homo sapiens) (UniProt P49841); assay: Inhibition of GSK3b (unknown origin) at 0.49 uM relative to control
[12] = molecular target: Epidermal growth factor receptor (Homo sapiens) (UniProt P00533); assay: Inhibition of EGFR (unknown origin) at 0.49 uM relative to control
[13] = molecular target: Serine/threonine-protein kinase MARK1 (Homo sapiens) (UniProt Q9P0L2); assay: Inhibition of MARK1 (unknown origin) at 0.49 uM relative to control
[14] = system: Leucine-rich repeat serine/threonine-protein kinase 2 (Homo sapiens), Q5S007 [G2019S]; assay: Inhibition of LRRK2 G2019S mutant (unknown origin) at 0.49 uM relative to control
[15] = molecular target: Serine/threonine-protein kinase D1 (Homo sapiens) (UniProt Q15139); assay: Inhibition of PKD1 (unknown origin) at 0.49 uM relative to control
[16] = molecular target: Cyclin-dependent kinase 1/cyclin B1 (Homo sapiens) (UniProt P06493+P14635); assay: Inhibition of CDK1/Cycline B1 (unknown origin) at 0.49 uM relative to control; type: protein-complex assay
[17] = molecular target: Tyrosine-protein kinase Mer (Homo sapiens) (UniProt Q12866); assay: Inhibition of Mer (unknown origin) at 0.45 uM relative to control
[18] = molecular target: Cyclin-dependent kinase 3 (Homo sapiens) (UniProt Q00526); assay: Inhibition of CDK3 (unknown origin) at 0.45 uM relative to control
[19] = molecular target: Tyrosine-protein kinase receptor UFO (Homo sapiens) (UniProt P30530); assay: Inhibition of AXL (unknown origin) at 0.45 uM relative to control
[20] = molecular target: MAP kinase-interacting serine/threonine-protein kinase 2 (Homo sapiens) (UniProt Q9HBH9); assay: Inhibition of MNK2 (unknown origin) at 0.45 uM relative to control
[21] = molecular target: SRSF protein kinase 2 (Homo sapiens) (UniProt P78362); assay: Inhibition of SRPK2 (unknown origin) at 0.45 uM relative to control
[22] = molecular target: Hepatocyte growth factor receptor (Homo sapiens) (UniProt P08581); assay: Inhibition of MET (unknown origin) at 0.45 uM relative to control
[23] = molecular target: Ephrin type-B receptor 2 (Homo sapiens) (UniProt P29323); assay: Inhibition of EPHB2 (unknown origin) at 0.45 uM relative to control
[24] = molecular target: Dual specificity tyrosine-phosphorylation-regulated kinase 2 (Homo sapiens) (UniProt Q92630); assay: Inhibition of DYRK2 (unknown origin) at 0.45 uM relative to control
[25] = system: Proto-oncogene tyrosine-protein kinase receptor Ret (Homo sapiens), P07949 [Y791F]; assay: Inhibition of RET Y791F mutant (unknown origin) at 0.45 uM relative to control
Sequence of Proto-oncogene tyrosine-protein kinase receptor Ret (Homo sapiens), P07949 [Y791F] (P07949 whole entry Y791F): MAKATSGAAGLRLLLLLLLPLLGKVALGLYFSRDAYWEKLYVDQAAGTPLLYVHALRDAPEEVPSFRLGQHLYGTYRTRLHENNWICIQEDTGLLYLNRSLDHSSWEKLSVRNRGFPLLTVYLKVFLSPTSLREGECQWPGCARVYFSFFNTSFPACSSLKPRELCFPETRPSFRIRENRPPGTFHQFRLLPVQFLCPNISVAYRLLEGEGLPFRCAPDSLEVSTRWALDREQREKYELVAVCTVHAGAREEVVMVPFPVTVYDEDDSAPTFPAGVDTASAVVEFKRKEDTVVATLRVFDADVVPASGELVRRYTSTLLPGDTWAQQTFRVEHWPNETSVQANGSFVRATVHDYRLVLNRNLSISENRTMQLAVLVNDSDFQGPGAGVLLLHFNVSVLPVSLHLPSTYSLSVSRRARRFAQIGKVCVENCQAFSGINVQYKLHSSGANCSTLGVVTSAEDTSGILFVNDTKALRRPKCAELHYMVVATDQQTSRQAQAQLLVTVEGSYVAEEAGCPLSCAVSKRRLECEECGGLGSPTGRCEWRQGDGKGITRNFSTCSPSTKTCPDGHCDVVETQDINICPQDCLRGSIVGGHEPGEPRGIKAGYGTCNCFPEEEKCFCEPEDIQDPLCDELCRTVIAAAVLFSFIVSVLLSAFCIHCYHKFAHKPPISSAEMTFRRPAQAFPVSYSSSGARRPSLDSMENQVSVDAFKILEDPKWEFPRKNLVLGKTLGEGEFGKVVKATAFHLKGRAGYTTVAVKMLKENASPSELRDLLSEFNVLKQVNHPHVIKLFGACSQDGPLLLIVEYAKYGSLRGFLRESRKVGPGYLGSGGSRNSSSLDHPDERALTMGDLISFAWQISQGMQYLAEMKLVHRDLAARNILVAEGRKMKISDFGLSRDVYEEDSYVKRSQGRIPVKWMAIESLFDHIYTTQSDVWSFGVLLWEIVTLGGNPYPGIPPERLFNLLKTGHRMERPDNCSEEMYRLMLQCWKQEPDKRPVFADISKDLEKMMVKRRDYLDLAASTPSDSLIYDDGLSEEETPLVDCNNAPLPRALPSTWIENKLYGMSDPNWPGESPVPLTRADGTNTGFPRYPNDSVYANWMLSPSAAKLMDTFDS

Sequence of Epidermal growth factor receptor (Homo sapiens) (P00533 whole entry): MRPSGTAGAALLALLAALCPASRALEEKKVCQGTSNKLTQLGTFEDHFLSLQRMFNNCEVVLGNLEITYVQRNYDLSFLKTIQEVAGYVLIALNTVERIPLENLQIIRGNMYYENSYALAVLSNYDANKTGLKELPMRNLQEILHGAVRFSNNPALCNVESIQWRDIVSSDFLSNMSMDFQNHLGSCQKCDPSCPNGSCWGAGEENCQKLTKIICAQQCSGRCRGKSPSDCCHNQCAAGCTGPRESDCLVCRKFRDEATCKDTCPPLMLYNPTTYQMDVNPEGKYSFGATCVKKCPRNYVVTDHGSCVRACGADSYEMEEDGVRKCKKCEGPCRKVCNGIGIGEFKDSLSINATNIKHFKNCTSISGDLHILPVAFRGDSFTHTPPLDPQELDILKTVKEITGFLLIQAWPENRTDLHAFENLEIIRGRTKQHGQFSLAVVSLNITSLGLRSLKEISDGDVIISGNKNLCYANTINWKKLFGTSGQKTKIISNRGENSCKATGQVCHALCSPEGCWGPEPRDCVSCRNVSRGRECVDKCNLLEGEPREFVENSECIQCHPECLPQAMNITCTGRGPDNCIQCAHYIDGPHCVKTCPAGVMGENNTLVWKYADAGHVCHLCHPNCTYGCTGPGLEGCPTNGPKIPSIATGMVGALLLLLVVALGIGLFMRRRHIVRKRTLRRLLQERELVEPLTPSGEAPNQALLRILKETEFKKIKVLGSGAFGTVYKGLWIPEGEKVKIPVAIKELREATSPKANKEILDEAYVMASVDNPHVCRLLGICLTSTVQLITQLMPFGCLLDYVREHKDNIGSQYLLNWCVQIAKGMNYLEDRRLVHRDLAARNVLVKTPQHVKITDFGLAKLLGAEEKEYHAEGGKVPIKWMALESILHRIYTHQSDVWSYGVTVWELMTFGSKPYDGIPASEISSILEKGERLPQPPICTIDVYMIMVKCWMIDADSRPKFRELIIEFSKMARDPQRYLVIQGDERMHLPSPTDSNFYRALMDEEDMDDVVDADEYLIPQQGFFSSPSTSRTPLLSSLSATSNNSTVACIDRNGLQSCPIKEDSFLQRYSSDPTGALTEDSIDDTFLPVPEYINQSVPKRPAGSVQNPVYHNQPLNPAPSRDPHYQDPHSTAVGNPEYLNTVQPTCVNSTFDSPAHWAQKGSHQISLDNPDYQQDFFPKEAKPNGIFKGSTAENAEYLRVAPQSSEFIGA
Sequence of Hepatocyte growth factor receptor (Homo sapiens) (P08581 whole entry): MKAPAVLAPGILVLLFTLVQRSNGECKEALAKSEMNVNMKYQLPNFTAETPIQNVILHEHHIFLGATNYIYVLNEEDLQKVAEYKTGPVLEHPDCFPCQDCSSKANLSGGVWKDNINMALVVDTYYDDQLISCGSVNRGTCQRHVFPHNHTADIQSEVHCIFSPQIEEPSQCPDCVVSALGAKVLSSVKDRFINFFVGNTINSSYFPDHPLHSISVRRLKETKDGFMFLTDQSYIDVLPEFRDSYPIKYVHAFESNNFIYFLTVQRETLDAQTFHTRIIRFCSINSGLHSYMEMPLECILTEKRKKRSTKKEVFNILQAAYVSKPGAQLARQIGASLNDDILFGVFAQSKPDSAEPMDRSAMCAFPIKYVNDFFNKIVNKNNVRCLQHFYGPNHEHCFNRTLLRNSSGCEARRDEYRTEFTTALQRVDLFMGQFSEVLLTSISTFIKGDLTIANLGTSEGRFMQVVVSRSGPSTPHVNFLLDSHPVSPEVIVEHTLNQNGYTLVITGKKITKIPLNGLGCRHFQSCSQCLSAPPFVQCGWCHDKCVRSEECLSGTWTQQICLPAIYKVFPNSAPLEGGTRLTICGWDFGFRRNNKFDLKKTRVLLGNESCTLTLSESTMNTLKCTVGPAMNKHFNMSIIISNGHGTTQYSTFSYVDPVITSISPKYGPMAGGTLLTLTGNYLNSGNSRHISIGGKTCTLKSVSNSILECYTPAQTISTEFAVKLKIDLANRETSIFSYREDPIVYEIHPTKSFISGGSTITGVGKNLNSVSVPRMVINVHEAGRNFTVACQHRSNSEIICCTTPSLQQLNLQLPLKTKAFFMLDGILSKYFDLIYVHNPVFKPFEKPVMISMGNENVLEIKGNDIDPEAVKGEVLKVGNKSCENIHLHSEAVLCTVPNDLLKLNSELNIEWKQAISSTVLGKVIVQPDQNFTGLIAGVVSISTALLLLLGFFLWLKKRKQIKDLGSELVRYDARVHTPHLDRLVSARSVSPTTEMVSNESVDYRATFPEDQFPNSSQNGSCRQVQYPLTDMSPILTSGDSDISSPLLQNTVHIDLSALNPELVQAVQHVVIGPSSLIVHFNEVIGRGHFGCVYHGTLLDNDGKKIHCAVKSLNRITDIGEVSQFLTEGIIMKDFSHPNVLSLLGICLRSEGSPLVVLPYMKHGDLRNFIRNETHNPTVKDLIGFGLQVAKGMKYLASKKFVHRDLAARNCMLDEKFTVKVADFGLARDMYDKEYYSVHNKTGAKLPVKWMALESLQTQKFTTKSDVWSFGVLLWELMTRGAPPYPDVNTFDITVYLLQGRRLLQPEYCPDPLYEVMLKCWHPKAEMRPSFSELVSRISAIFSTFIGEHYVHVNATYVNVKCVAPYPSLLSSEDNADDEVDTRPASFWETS
Sequence of Tyrosine-protein kinase BTK (Homo sapiens) (Q06187 whole entry): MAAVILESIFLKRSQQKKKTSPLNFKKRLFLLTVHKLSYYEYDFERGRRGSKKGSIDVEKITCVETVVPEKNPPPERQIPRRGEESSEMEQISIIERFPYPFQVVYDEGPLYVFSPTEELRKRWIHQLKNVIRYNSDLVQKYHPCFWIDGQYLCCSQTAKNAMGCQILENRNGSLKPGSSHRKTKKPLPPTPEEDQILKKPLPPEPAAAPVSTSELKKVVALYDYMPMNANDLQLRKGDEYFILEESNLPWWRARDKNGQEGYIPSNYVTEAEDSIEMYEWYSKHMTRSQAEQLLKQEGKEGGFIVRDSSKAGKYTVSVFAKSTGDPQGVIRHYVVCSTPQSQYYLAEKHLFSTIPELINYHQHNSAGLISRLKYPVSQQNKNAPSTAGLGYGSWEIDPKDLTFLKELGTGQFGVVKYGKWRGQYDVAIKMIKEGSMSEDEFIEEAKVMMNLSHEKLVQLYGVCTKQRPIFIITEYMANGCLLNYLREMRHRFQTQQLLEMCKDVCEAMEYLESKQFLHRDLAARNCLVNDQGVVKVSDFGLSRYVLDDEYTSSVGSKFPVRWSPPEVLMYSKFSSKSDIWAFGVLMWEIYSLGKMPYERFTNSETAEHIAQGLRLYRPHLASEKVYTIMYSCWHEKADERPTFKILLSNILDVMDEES
Sequence of Cyclin-dependent kinase 1/cyclin B1 (Homo sapiens) (P06493 whole entry, looked up): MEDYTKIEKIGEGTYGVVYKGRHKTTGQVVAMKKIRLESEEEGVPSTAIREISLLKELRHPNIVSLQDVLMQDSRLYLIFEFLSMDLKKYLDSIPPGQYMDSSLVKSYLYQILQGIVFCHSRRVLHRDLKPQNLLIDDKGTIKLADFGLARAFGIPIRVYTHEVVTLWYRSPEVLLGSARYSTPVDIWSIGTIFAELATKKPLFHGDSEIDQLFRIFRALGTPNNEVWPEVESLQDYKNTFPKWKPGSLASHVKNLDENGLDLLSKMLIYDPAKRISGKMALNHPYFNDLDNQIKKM
Sequence of Cyclin-dependent kinase 1/cyclin B1 (Homo sapiens) (P14635 whole entry, looked up): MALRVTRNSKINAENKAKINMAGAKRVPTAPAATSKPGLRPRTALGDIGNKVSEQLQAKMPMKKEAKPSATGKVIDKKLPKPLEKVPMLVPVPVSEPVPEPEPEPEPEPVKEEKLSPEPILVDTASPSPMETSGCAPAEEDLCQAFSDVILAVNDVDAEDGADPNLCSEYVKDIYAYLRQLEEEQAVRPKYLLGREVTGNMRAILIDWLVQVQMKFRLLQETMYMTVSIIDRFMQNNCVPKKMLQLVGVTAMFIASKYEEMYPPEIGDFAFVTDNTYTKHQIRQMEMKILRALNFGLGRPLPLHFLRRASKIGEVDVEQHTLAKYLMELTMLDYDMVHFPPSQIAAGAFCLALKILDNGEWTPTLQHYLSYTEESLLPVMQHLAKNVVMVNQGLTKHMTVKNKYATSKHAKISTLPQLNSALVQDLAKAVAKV

IC50 (HepG2): 39 nM
inhibition [1]: 7.7%
Tmax [2]: 1 h
remaining at 0.5 h, 1 µM [3]: 87%
AUC [4]: 36200 ng·h/mL
Cmax [5]: 9170 ng/mL
inhibition [6]: -0.7%
logD [7]: 2.5
inhibition [8]: 4%
Structure (SMILES): COC(=O)Nc1noc2cc(-c3c(-c4ccccn4)n[nH]c3C)ccc12
Activity (Mus musculus): Active

inhibition [9]: 8%
inhibition [10]: -10%
IC50 (HepG2): 290 nM
inhibition [11]: 6.7%
inhibition [12]: -7.3%
inhibition [13]: 3.3%
inhibition [14]: 5.3%
inhibition [15]: 1.7%
inhibition [16]: 20%
Structure (SMILES): Cc1[nH]nc(C2CC2)c1-c1ccc2c(NC(=O)C3CC3)noc2c1

inhibition [17]: 0.7%
IC50 (HepG2): 230 nM
Tmax [2]: 3.25 h
inhibition [18]: 7.3%
inhibition [19]: 0.3%
inhibition [20]: -1%
inhibition [21]: 0.3%
inhibition [22]: 5.7%
inhibition [23]: 6.7%
remaining at 0.5 h, 1 µM [3]: 80%
AUC [4]: 2550 ng·h/mL
Cmax [5]: 920 ng/mL
logD [7]: 2.4
inhibition [24]: 8%
inhibition [25]: 58.7%
Structure (SMILES): Cc1n[nH]c(C)c1-c1ccc2c(NC(=O)c3ccc(N4CCN(C)CC4)cc3)n[nH]c2c1
Activity (Mus musculus): Active
